{"source": "ChEMBL document CHEMBL2396611", "about": "“Synthesis and mechanism of hypoglycemic activity of benzothiazole derivatives” (J Med Chem, 2013)", "key": {"[1]": {"target": "5'-AMP-activated protein kinase catalytic subunit alpha-2 (Rattus norvegicus) (UniProt Q09137)", "sequence (Q09137 whole entry)": "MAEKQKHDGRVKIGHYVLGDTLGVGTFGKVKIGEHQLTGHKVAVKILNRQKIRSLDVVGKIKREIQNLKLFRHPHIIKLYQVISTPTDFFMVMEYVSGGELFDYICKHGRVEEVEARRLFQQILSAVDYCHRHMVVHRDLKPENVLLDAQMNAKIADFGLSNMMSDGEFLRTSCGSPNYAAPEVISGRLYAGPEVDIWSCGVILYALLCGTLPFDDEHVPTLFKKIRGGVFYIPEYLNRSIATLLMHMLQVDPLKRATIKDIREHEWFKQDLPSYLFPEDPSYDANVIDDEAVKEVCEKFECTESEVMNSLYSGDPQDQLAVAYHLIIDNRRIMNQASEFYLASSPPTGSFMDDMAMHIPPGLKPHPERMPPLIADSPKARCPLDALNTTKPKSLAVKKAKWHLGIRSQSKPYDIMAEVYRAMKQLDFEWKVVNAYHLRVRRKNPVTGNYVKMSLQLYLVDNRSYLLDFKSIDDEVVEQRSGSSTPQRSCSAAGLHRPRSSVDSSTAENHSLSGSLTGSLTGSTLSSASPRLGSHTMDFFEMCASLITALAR", "assay": "Activation of AMPK in rat L6 cells assessed as ACC phosphorylation at Ser79 at 25 uM after 3 hrs by Western blot analysis relative to control", "type": "cell-based", "procedure,_shortened": "(§1)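 Fully differentiated L6 myotubes, preincubated 3 h with or without 5 μM Compound C. Test agents: compound at 25 μM for 3 h, sorbitol 250 mM for 40 min, AICAR 4 mM for 30 min. Whole-cell lysates probed by Western blot for pSer79-ACC, ACC, pThr642-AS-160, AS-160 and α-tubulin; band densities summarized, n=3, vs respective controls.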"}, "[2]": {"target": "5'-AMP-activated protein kinase catalytic subunit alpha-2 (Rattus norvegicus) (UniProt Q09137)", "assay": "Activation of AMPK in rat L6 cells assessed as ACC phosphorylation at Ser79 at 250 mM after 40 mins by Western blot analysis relative to control", "type": "cell-based", "procedure,_shortened": "as §1"}, "L6 [3]": {"tested_on": "L6", "assay": "Increase of [3H]dGlc uptake in rat L6 cells after 5 hrs in presence of AMPK inhibitor compound C", "type": "functional, cell-based", "procedure,_shortened": "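Differentiated L6 myotubes held 24 h in αMEM with 2% FCS and 23.0 mM D-glucose, then serum-free medium with 0.5% BSA for 4 h. Compound C (5 µM) added 5 h before the uptake assay, alongside 25 µM test agent. Cells rinsed in PBS, then given 0.1 mM dGlc with 1.3 µCi/mL [3H]dGlc in PBS pH 7.4 for 5 min at room temperature. Lysed in 0.1% SDS and counted by scintillation; n=6.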"}, "Cytochrome P450 2D6": {"target": "Cytochrome P450 2D6 (Homo sapiens, UniProt P10635)", "sequence (P10635 whole entry)": "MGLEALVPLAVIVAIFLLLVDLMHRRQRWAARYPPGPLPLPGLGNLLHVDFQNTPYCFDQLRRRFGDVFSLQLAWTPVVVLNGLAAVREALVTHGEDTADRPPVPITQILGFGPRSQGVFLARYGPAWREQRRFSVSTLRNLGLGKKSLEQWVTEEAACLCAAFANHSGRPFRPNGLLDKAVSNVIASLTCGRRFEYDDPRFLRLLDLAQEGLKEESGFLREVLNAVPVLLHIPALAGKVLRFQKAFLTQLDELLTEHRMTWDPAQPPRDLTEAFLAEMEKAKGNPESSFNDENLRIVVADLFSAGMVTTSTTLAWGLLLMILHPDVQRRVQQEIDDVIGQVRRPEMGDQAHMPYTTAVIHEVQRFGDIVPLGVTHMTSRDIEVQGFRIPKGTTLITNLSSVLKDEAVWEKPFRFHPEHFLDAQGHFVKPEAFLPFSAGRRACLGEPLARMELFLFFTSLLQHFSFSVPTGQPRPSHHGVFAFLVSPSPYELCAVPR", "assay": "Inhibition of CYP2D6 (unknown origin) by luminescent based assay", "type": "ADME"}, "Mus musculus [4]": {"tested_on": "Mus musculus", "assay": "Antidiabetic activity in KKAy mouse assessed as reduction of blood glucose level at 30 to 75 mg/kg, sc bid for 4 days measured on day 2 relative to control", "type": "functional", "parameters": "scale not given: the % may be the effect or the level left", "conditions": "dose mg/kg 30-75; route subcutaneous", "procedure,_shortened": "(§2)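 Hyperglycemic KKAy mice injected s.c. twice daily for 4 days with compound at 30 or 75 mg/kg suspended in sesame oil; controls received sesame oil (150 µl). Blood glucose measured at the indicated times, with day-zero levels taken as 100%. n=10 per group, mean ± SEM, compared with oil-treated group.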"}, "[5]": {"target": "5'-AMP-activated protein kinase catalytic subunit alpha-2 (Rattus norvegicus) (UniProt Q09137)", "assay": "Activation of AMPK in rat L6 cells assessed as increase of [3H]dGlc uptake after 5 hrs in presence of PI3K inhibitor wortmannin", "type": "cell-based", "procedure,_shortened": "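Myotubes treated with compound, insulin or vehicle in the absence or presence of 100 nM wortmannin or 100 nM Akt/PKB inhibitor, each added 30 min before compound or insulin. Compound C 5 μM was added 5 h before the uptake assay. Rate then measured by the standard 5-min [3H]dGlc uptake assay.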"}, "Mus musculus [6]": {"tested_on": "Mus musculus", "assay": "Antidiabetic activity in overnight fast KKAy mouse assessed as total body glucose clearance at 30 to 75 mg/kg, sc bid for 2 days", "type": "functional", "conditions": "dose mg/kg 30-75; route subcutaneous"}, "Mus musculus [7]": {"tested_on": "Mus musculus", "assay": "Antidiabetic activity in KKAy mouse assessed as reduction of blood glucose level at 30 to 75 mg/kg, sc bid for 4 days", "type": "functional, organism-based", "procedure,_shortened": "as §2"}, "L6 [8]": {"tested_on": "L6", "assay": "Activation of AMPKalpha in rat L6 cells assessed as phosphorylation at Thr172 at 100 uM after 1 hr by Western blot analysis", "type": "cell-based", "procedure,_shortened": "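L6 myotubes exposed for the indicated times to test compound (100 μM in the first series; 50–150 μM in the second) or 4 mM AICAR. Whole-cell lysates immunoblotted for pThr172-AMPKα, AMPKα and α-tubulin; band densities from three independent experiments vs respective controls.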"}, "[9]": {"target": "5'-AMP-activated protein kinase catalytic subunit alpha-2 (Rattus norvegicus) (UniProt Q09137)", "assay": "Activation of AMPK in rat L6 cells assessed as ACC phosphorylation at Ser79 at 4 mM after 30 mins by Western blot analysis relative to control", "type": "cell-based", "procedure,_shortened": "as §1"}, "[10]": {"assay": "Intrinsic clearance in BALB/c mouse liver microsomes at 2 uM", "type": "ADME, Microsome", "conditions": "read-out: CLH"}, "[11]": {"target": "5'-AMP-activated protein kinase catalytic subunit alpha-2 (Rattus norvegicus) (UniProt Q09137)", "assay": "Activation of AMPK in rat L6 cells assessed as AS-160 phosphorylation at Thr642 after 30 mins by Western blot analysis relative to control"}, "[12]": {"target": "5'-AMP-activated protein kinase catalytic subunit alpha-2 (Rattus norvegicus) (UniProt Q09137)", "assay": "Increase in AMPK-mediated myc-tagged GLUT4 translocation in rat L6 cell plasma membrane at 25 uM after 5 hrs by colorimetric analysis", "procedure,_shortened": "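L6 lines stably carrying GLUT4myc or GLUT1myc, treated 5 h with test agent or DMSO; insulin given for 30 min. Live myotubes incubated with rabbit anti-c-Myc (1:200), washed, fixed in 3% formaldehyde, then HRP anti-rabbit IgG (1:2000). Developed with OPD and read at 492 nm to give relative surface transporter abundance.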"}, "L6 [13]": {"tested_on": "L6", "assay": "Activation of AMPKalpha in rat L6 cells assessed as phosphorylation at Thr172 at 100 uM after 4 hrs by Western blot analysis relative to control", "type": "cell-based", "procedure,_shortened": "(§3)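 L6 myotubes treated 4 h with increasing compound concentrations (5 to 150 μM) or DMSO. Whole-cell lysates immunoblotted for pThr172-AMPKα, AMPKα and α-tubulin; phosphorylation expressed relative to DMSO-treated control.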"}, "[14]": {"assay": "Solubility of the compound in water", "type": "physicochemical", "conditions": "buffer"}, "[15]": {"target": "5'-AMP-activated protein kinase catalytic subunit alpha-2 (Rattus norvegicus) (UniProt Q09137)", "assay": "Activation of AMPK in rat L6 cells assessed as increase of [3H]dGlc uptake at 25 uM after 5 hrs relative to control", "type": "cell-based", "procedure,_shortened": "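Fully differentiated L6 myotubes preincubated 24 h in αMEM with 2% FCS and 23.0 mmol/L D-glucose, then 4 h serum-free with 0.5% BSA. Compound or DMSO vehicle given for the indicated times or concentrations. Uptake read after 5 min at room temperature in PBS pH 7.4 with 0.1 mmol/L dGlc and 1.3 μCi/mL [3H]dGlc, by scintillation of SDS lysates. Zero-time basal rate set as 100%; n=6.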"}, "L6 [16]": {"tested_on": "L6", "assay": "Effect on total GLUT1 expression in rat L6 cell lysate at 25 uM after 30 mins to 5 hrs by Western blot analysis", "type": "functional, cell-based", "procedure,_shortened": "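Fully differentiated L6 myotubes, preconditioned in αMEM with 23.0 mM D-glucose; insulin exposure 30 min, test exposure 5 h. Whole-cell lysates made in Tris-HCl pH 7.5 buffer with phosphatase and protease inhibitors, 40 min at 4 °C. Protein measured by Bradford, 5-60 µg per lane. Western blot probed with rabbit polyclonal anti-GLUT1 or anti-GLUT4.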"}, "L6 [17]": {"tested_on": "L6", "assay": "Activation of AMPKalpha in rat L6 cells assessed as phosphorylation at Thr172 at 5 uM after 4 hrs by Western blot analysis relative to control", "type": "cell-based", "procedure,_shortened": "as §3"}, "L6 [18]": {"tested_on": "L6", "assay": "Activation of AMPKalpha in rat L6 cells assessed as phosphorylation at Thr172 at 50 uM after 4 hrs by Western blot analysis relative to control", "type": "cell-based", "procedure,_shortened": "as §3"}, "L6 [19]": {"tested_on": "L6", "assay": "Cytotoxicity against rat L6 cells assessed as cell viability at 25 to 200 uM after 24 hrs by MTT assay", "type": "cell-based", "conditions": "l6, 24 h"}, "[20]": {"assay": "Lipophilicity, log P of the compound", "type": "physicochemical", "conditions": "octanol/water"}, "[21]": {"target": "5'-AMP-activated protein kinase catalytic subunit alpha-2 (Rattus norvegicus) (UniProt Q09137)", "assay": "Activation of AMPK in rat L6 cells assessed as AS-160 phosphorylation at Thr642 at 250 mM after 40 mins by Western blot analysis relative to control", "type": "cell-based", "procedure,_shortened": "as §1"}}, "note": "Active and inactive are the calls of the source. The calls are words filed in the database; no cut-off is given here."}
{"smiles": "CCOc1ccc2nc(SCc3nc4ccccc4s3)sc2c1", "values": [{"measurement": "fold change (FC)", "setting": "[1]", "result": 1.75}, {"measurement": "fold change (FC)", "setting": "[2]", "result": 2.56}, {"measurement": "Activity", "setting": "L6 [3]", "result": "inactive"}, {"measurement": "inhibition (INH)", "setting": "Cytochrome P450 2D6", "result": 64.4, "unit": "%"}, {"measurement": "Activity", "setting": "Mus musculus [4]", "result": 45, "unit": "%"}, {"measurement": "Activity", "setting": "[5]", "result": "Active"}, {"measurement": "Activity", "setting": "Mus musculus [6]", "result": 40, "unit": "%"}, {"measurement": "Activity", "setting": "Mus musculus [7]", "result": "Active"}, {"measurement": "Activity", "setting": "L6 [8]", "result": "Active"}, {"measurement": "fold change (FC)", "setting": "[9]", "result": 3.63}, {"measurement": "microsomal CLint at 2 µM", "setting": "[10]", "result": 692, "unit": "µL/min/mg"}, {"measurement": "fold change (FC)", "setting": "[11]", "result": 1.62}, {"measurement": "Activity", "setting": "[12]", "result": "Active"}, {"measurement": "fold change (FC)", "setting": "L6 [13]", "result": 5.2}, {"measurement": "solubility", "setting": "[14]", "result": 12.1, "unit": "µM"}, {"measurement": "Activity", "setting": "[15]", "result": "Active"}, {"measurement": "Activity", "setting": "L6 [16]", "result": "inactive"}, {"measurement": "fold change (FC)", "setting": "L6 [17]", "result": 2}, {"measurement": "fold change (FC)", "setting": "L6 [18]", "result": 6}, {"measurement": "Activity", "setting": "L6 [19]", "result": "Non-toxic"}, {"measurement": "logP", "setting": "[20]", "result": 4.34}, {"measurement": "fold change (FC)", "setting": "[21]", "result": 1.55}]}
